Experimental findings from ChEMBL document CHEMBL4033697, “Synthesis of methanesulphonamido-benzimidazole derivatives as gastro-sparing antiinflammatory agents with antioxidant effect” (Bioorg Med Chem Lett, 2017) are described below.

What is called ED50 is the dose at which the effect has come halfway, by size or by number of responders. The term EC50 denotes the midpoint of the concentration-response curve.

SMILES strings stand for the structures.

Data set [1] has as its system Rattus norvegicus. The data set can be described thus: Anti-inflammatory activity in rat assessed as reduction in carrageenan-induced paw edema at 30 mg/kg, po measured after 5 hrs by plethysmographic method relative to control. Format: functional. On the set-up: scale not given: the % may be the effect or the level left. In a few lines:
(§1)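 Rats; carrageenan in 0.9% saline injected into paw; compound suspended in 0.5% w/v CMC given orally 30 min after carrageenan, three graded doses per compound. Paw volume by plethysmograph before and at intervals after treatment; values at 5 h. % reduction in edema = (1 − Vt/Vc) × 100 versus carrageenan control; ED50 from the three graded doses; one-way ANOVA.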
A general note: In the carrageenan paw model, swelling and tenderness develop within hours.

For data set [2], the system named is Rattus norvegicus. The data set can be described thus: Ulcerogenicity in rat model of carrageenan-induced paw edema assessed as diameter of lesion in gastric wall at 30 mg/kg, po measured after 5 hrs. Type of data set: toxicity, organism-based. The settings on record: in vivo. In outline:
(§2)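 After oral dosing in 0.5% CMC in the carrageenan paw model, rats were killed by cervical dislocation. Stomachs were inflated with 2% formalin, immersed 10 min to fix, and opened along the greater curvature. Longest lesion diameters were summed as a total lesion score (mm) per animal and averaged per group. Rofecoxib served as negative control and indomethacin as positive control.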

Data set [3] is described as follows: Antioxidant activity of the compound in phosphate buffer at pH 6.6 assessed as potassium ferric cyanide ion reducing activity at 2.5 umol/ml after 20 mins by spectrophotometric method relative to control. Format: functional. On the set-up: scale not given: the % may be the effect or the level left. In outline: (§3)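 Methanolic sample (1.0–50.0 […], units as printed) mixed with 0.2 M phosphate buffer pH 6.6 and 1% K3Fe(CN)6, 50 °C for 20 min; cooled, 10% TCA added, aliquot diluted with water plus 0.1% FeCl3, 10 min stand. A700 read against a methanol control; triplicate. Reducing power (%) = [(Atest − Acontrol)/Atest] × 100; EC50 derived; ascorbic acid standard.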

Data set [4] deals with Rattus norvegicus. The data set can be described thus: Ulcerogenicity in rat model of carrageenan-induced paw edema assessed as diameter of lesion in gastric wall at 2.5 mg/kg, po measured after 5 hrs. Type of data set: toxicity, organism-based. The settings on record: in vivo. In a few lines: as §2
Data set [5] has as its system Rattus norvegicus. The data set can be described thus: Anti-inflammatory activity in rat assessed as reduction in carrageenan-induced paw edema at 2.5 mg/kg, po measured after 5 hrs by plethysmographic method relative to control. Type of data set: functional. More on the design: scale not given: the % may be the effect or the level left. In outline: as §1
Data set [6] deals with Rattus norvegicus. The data set can be described thus: Ulcerogenicity in rat model of carrageenan-induced paw edema assessed as diameter of lesion in gastric wall at 10 mg/kg, po measured after 5 hrs. Type of data set: toxicity, organism-based. The settings on record: in vivo. In a few lines:
as §2

Data set [7] in a line: Antioxidant activity of the compound in phosphate buffer at pH 6.6 assessed as potassium ferric cyanide ion reducing activity at 1 umol/ml after 20 mins by spectrophotometric method relative to control. Type of data set: functional. On the set-up: scale not given: the % may be the effect or the level left. In outline: as §3
Data set [8] is described as follows: Antioxidant activity of the compound in phosphate buffer at pH 6.6 assessed as potassium ferric cyanide ion reducing activity at 25 umol/ml after 20 mins by spectrophotometric method relative to control. More on the design: scale not given: the % may be the effect or the level left. Format: functional. In a few lines:
as §3

Data set [9] relates to Rattus norvegicus. In words: Anti-inflammatory activity in rat assessed as reduction in carrageenan-induced paw edema at 10 mg/kg, po measured after 5 hrs by plethysmographic method relative to control. Type of data set: functional. More on the design: scale not given: the % may be the effect or the level left. In a few lines: as §1
Data set [10] in a line: Antioxidant activity of the compound in phosphate buffer at pH 6.6 assessed as potassium ferric cyanide ion reducing activity at 50 umol/ml after 20 mins by spectrophotometric method relative to control. Format: functional. More on the design: scale not given: the % may be the effect or the level left. In a few lines: as §3
The test system of data set [11] is Rattus norvegicus. The data set can be described thus: Ulcerogenicity in rat model of carrageenan-induced paw edema assessed as diameter of lesion in gastric wall at 40 mg/kg, po measured after 5 hrs. Format: toxicity, organism-based. The settings on record: in vivo. In a few lines: as §2
Data set [12] relates to Rattus norvegicus. In words: Anti-inflammatory activity in rat assessed as reduction in carrageenan-induced paw edema at 40 mg/kg, po measured after 5 hrs by plethysmographic method relative to control. Type of data set: functional. On the set-up: scale not given: the % may be the effect or the level left. In outline:
as §1

The subject of data set [13] is Rattus norvegicus. The data set can be described thus: Anti-inflammatory activity in po dosed rat assessed as reduction in carrageenan-induced paw edema measured after 5 hrs by plethysmographic method. Type of data set: functional. In outline: as §1
The nature of data set [14]: Antioxidant activity of the compound in phosphate buffer at pH 6.6 assessed as potassium ferric cyanide ion reducing activity at 10 umol/ml after 20 mins by spectrophotometric method relative to control. Format: functional. More on the design: scale not given: the % may be the effect or the level left. In a few lines: as §3
A short description of data set [15]: Antioxidant activity of the compound in phosphate buffer at pH 6.6 assessed as potassium ferric cyanide ion reducing activity at 5 umol/ml after 20 mins by spectrophotometric method relative to control. Type of data set: functional. More on the design: scale not given: the % may be the effect or the level left. In outline: as §3
Data set [16] deals with Rattus norvegicus. The data set can be described thus: Toxicity in rat model of carrageenan-induced paw edema assessed as behavioral changes at 2.5 to 40 mg/kg, po measured during compound dosing. The settings on record: in vivo. Type of data set: organism-based.
The nature of data set [17]: Antioxidant activity of the compound in phosphate buffer at pH 6.6 assessed as potassium ferric cyanide ion reducing activity after 20 mins by spectrophotometric method. Type of data set: functional. In outline:
as §3

In the case of `CS(=O)(=O)c1ccc(C2=C(c3ccccc3)C(=O)OC2)cc1` [ROFECOXIB], the Activity in the data set on Rattus norvegicus [1] stood at 78.95%; in the data set with Rattus norvegicus [2], 2.92 mm.

Consider `CCCCn1c(CCC)nc2cc(NS(C)(=O)=O)ccc21`, for which the Activity in [3] came to 31.3%; in the data set with Rattus norvegicus [4] it was 0.27 mm; in the data set with Rattus norvegicus [5], 43.64%; in the data set with Rattus norvegicus [6], 0.51 mm; in data set [7], 12.2%; in [8], 70.3%. The Activity in the data set with Rattus norvegicus [9] was 86.36%; in [10] it was 73.5%; with Rattus norvegicus [11], 1.1 mm; in the data set with Rattus norvegicus [12], 92.73%; in data set [14], 61.8%; in data set [15], 59.8%. The Activity result with Rattus norvegicus [16] is recorded as “Non-Toxic”. Also, the ED50 in the data set with Rattus norvegicus [13] was determined as 2.58 mg/kg. In addition, the EC50 in [17] stood at 4 mM.
